ChEMBL document CHEMBL1240503, “Design, synthesis and biological evaluation of new (E)- and (Z)-1,2,3-triaryl-2-propen-1-ones as selective COX-2 inhibitors” (Eur J Med Chem, 2010)

Biological target: T1, Prostaglandin G/H synthase 1 (Ovis aries, UniProt P05979)
T1 sequence (P05979 whole entry): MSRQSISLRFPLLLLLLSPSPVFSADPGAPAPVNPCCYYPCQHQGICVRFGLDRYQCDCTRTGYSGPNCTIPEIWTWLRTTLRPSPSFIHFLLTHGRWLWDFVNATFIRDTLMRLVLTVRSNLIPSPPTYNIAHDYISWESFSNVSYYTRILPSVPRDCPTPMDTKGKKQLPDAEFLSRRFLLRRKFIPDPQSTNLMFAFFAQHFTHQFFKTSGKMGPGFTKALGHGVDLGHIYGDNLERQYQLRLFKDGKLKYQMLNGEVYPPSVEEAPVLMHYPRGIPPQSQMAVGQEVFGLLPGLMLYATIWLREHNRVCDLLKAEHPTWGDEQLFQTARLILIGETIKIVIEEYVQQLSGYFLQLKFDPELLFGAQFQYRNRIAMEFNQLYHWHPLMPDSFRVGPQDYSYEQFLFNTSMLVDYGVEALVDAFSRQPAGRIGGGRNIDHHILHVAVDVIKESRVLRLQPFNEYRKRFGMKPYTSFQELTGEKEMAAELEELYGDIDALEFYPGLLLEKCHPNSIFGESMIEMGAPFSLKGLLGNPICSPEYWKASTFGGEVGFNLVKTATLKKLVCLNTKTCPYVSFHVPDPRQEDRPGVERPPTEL
Test: Inhibition of ovine COX1 by chemiluminescence assay
Summary of the method: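 Enzyme activity read as arachidonate-induced luminescence, taken as a real-time index of COX catalytic turnover; inhibition measured as loss of this luminescence signal.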

Compound	IC50 [µM]
Cc1ccc(/C=C(\C(=O)c2ccc(S(C)(=O)=O)cc2)c2ccccc2)cc1	12.2
CS(=O)(=O)c1ccc(C(=O)/C(=C\c2ccccc2)c2ccccc2)cc1	14.3
Cc1ccc(/C=C(/C(=O)c2ccc(S(C)(=O)=O)cc2)c2ccccc2)cc1	10.4
COc1ccc(/C=C(/C(=O)c2ccc(S(C)(=O)=O)cc2)c2ccccc2)cc1	10.7
COc1ccc(/C=C(\C(=O)c2ccc(S(C)(=O)=O)cc2)c2ccccc2)cc1	18.4
CS(=O)(=O)c1ccc(C(=O)/C(=C/c2cccs2)c2ccccc2)cc1	13.1
CS(=O)(=O)c1ccc(C(=O)/C(=C\c2ccc(F)cc2)c2ccccc2)cc1	30.9
CS(=O)(=O)c1ccc(C(=O)/C(=C/c2ccc(F)cc2)c2ccccc2)cc1	12.6
CS(=O)(=O)c1ccc(C(=O)/C(=C/c2ccc(O)cc2)c2ccccc2)cc1	14.4
CS(=O)(=O)c1ccc(C(=O)/C(=C/c2ccccc2)c2ccccc2)cc1	13.3
CS(=O)(=O)c1ccc(C(=O)C(=Cc2ccncc2)c2ccccc2)cc1 (mixture of isomers)	12.4
